Sampled rows, rich in hits. Any-hit rate of the full collection: about 1.7%.
Vif imaging: blocks HIV Vif function | actives 0.35% (n = 340,000) | inhibition, % at 7.49 µM | HEK293T cells, Vif self-association by quenched fluorescence, imaging, 24 h | AID 602346; in the data active means inhibition above about 50%, passing the limit was not always enough; inconclusive means no clear call, values can overlap the other calls; inactive means below about 31%
Myeloid diff 2: promotes myeloid progenitor differentiation; ER-HoxA9 myeloid progenitors, lysozyme-GFP differentiation, flow cytometry; calls only at 10 µM; actives 1% (n = 360,000);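 active means normalized GFP-positive differentiation at or above the plate's own cutoff, the solvent-only control mean plus 3 SD; inconclusive means no clear call, values can overlap the other calls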;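 further: cells exposed to compound for four days before flow analysis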
DSG3 Ab inh: blocks pemphigus antibody binding to human desmoglein-3 | DSG3-coupled beads, scFv-anti-DSG3-GFP binding, flow cytometry; hits give low values | binding (percent of control), % at 10 µM | actives 0.48% (n = 310,000) | AID 588358;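 active means binding more than 3 SD below its plate's average and above zero; inconclusive means below that plate limit but binding exactly zero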;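 further: hits lower antibody fragment binding to DSG3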
Target sequence (P32926 whole entry, looked up, the tested form may be a part): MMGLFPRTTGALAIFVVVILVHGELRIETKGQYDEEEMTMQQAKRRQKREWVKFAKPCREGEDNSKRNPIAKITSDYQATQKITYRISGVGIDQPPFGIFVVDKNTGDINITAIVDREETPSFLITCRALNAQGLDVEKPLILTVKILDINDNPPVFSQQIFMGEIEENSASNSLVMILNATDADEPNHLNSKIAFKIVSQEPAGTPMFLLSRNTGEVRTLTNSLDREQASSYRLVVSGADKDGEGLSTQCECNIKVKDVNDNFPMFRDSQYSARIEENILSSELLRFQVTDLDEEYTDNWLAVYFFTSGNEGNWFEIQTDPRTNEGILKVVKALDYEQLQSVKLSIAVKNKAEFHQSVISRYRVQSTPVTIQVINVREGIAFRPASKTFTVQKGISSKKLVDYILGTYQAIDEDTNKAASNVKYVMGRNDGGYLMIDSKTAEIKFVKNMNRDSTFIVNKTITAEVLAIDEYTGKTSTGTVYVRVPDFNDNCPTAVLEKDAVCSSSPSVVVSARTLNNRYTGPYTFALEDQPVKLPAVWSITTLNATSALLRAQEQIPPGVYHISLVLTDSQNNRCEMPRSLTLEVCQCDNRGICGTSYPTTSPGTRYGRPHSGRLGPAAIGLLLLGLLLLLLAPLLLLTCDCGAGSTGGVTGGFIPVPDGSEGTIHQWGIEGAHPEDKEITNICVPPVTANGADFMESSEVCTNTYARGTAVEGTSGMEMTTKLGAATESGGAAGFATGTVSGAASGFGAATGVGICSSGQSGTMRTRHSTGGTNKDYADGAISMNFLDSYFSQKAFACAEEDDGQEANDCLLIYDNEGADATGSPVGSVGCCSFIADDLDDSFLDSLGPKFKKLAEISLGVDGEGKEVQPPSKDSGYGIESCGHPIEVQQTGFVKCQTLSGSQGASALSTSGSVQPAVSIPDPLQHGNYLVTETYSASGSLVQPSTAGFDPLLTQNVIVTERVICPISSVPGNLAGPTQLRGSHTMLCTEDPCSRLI
T cell modulator: T cell immune modulation candidate | response (vesicle binding), % at 7 µM | 2C CD8+ T cell-vesicle binding, flow cytometry; hits give low values | actives 0.068% (n = 330,000) | AID 2052;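 active means response, share of CD8 T cells binding vesicles, and their 90th percentile fluorescence all below set limits, cut at about 80% in these data, passing the limit was not always enough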;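 further: values below 100% mean blocked vesicle binding to the CD8+ T cells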
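Also added: QL9-peptide-loaded Drosophila micro-vesicles bearing Ld, ICAM-1 and B7-1; Test system: purified 2C TCR transgenic mouse naive CD8+ T cells; Measured by: cytometric PE anti-B7-1 and Alexa647 anti-CD8 signals after 1% paraformaldehyde fixation; Timing: binding step 1.5 h, 37 °C, antibody labelling 20 min, ice.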
Myeloid diff: compounds promoting myeloid differentiation. ER-HoxA9 myeloid progenitors, GFP/Mac1 double-positive flow. actives 2% (n = 2,300). calls only. shares compounds with Myeloid diff 2;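 active means share of green or green-and-red cells above 9 and 9% in run 1 or 4 and 3% in run 2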
GFP autofluor: counter-screen for myeloid differentiation promoters: compound fluorescence | actives 7.4% (n = 2,300) | fluorescence response, % (concentration not given with the values) | shares compounds with Myeloid diff 2 | ER-HoxA9 myeloid progenitors, no estrogen, GFP autofluorescence flow cytometry; vehicle wells 0%, positive control 100%;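 active means over 5% cells positive for green fluorescent reporter, or over 2% positive for both it and APC stain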;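 further: range taken on the double positive population between DMSO and positive control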
The depositor's hits bear a star.

How did CCc1nc2c(OCc3ccccc3C(=O)OC)cccn2c1N(C)C(=O)CC(C)C do in these assays?
Vif imaging: 7; Myeloid diff 2: inactive

How did COc1cccc(/C(O)=C/c2nc3ccc(C(=O)NCCc4ccc(Cl)cc4)cc3[nH]c2=O)c1 do in these assays?
Vif imaging: -2; Myeloid diff 2: active; DSG3 Ab inh: 96; Myeloid diff: inactive; GFP autofluor: 0

What do the screens show for `CCc1nc2c(OCc3c(C)noc3C)cccn2c1N(C=O)Cc1ccc(OC)cc1`?
Vif imaging: 10; Myeloid diff 2: inactive

Results for Fc1ccc(OCc2nc(-c3ccncc3)n[nH]2)cc1 ?
Vif imaging: -1; Myeloid diff 2: inactive; DSG3 Ab inh: 107; T cell modulator: 215

What do the screens show for `C/C(=N\Nc1ccc(Cl)c(C(=O)O)c1)c1cc2ccccc2o1`?
Vif imaging: 4; Myeloid diff 2: inactive; DSG3 Ab inh: 112; T cell modulator: 228

How did COc1ccc(NS(=O)(=O)c2cc(NC(=O)c3sccc3C)ccc2N2CCOCC2)cc1 do in these assays?
Myeloid diff 2: active; DSG3 Ab inh: 101; T cell modulator: 476; Myeloid diff: inactive; GFP autofluor: 0

How did S=C(Nc1ccc(Oc2ccccc2)cc1)N(CCCN1CCOCC1)Cc1ccccn1 do in these assays?
Vif imaging: 6; Myeloid diff 2: active; DSG3 Ab inh: 118; T cell modulator: 128; Myeloid diff: inactive; GFP autofluor: 0

How did CNC(=O)/C(C#N)=C/c1c(N(Cc2ccccc2)Cc2ccccc2)nc2c(C)cccn2c1=O do in these assays?
Vif imaging: -14; Myeloid diff 2: inactive; DSG3 Ab inh: 102; T cell modulator: 205

Results for Cc1ccccc1/C=N/n1c(-c2cc(-c3ccccc3)n[nH]2)n[nH]c1=S ?
Vif imaging: -1; Myeloid diff 2: inactive; DSG3 Ab inh: 102; T cell modulator: 140

Results for N#Cc1c(N)nc(SCc2ccccn2)c(C#N)c1-c1cccs1 ?
Vif imaging: 7; Myeloid diff 2: inactive; DSG3 Ab inh: 102; T cell modulator: 325; Myeloid diff: inactive; GFP autofluor: 0

What do the screens show for `CCC/C=C1/CCCOC(C(=O)NCc2ccc(C)o2)(C(F)(F)F)C1` (configuration not stated)?
Vif imaging: -1; Myeloid diff 2: active; DSG3 Ab inh: 96; T cell modulator: 322; Myeloid diff: inactive; GFP autofluor: 0

Results for Cc1ccc(S(=O)(=O)Nc2ccc(-c3nnc(SCC#N)n3C)cc2)cc1 ?
Vif imaging: 10; Myeloid diff 2: active; DSG3 Ab inh: 99; T cell modulator: 292; Myeloid diff: inactive; GFP autofluor: 0

Results for CCCC1=[N+](CC(=O)c2ccccc2)CCn2c(C)ccc21 ?
Vif imaging: 5; Myeloid diff 2: active; T cell modulator: 252; Myeloid diff: inactive; GFP autofluor: 0

What do the screens show for `CC1(C)Cc2c(cnn2-c2ccccc2)C(NC(=O)C2(C(N)=O)CC2)C1` (configuration not stated)?
Vif imaging: -4; Myeloid diff 2: active; DSG3 Ab inh: 107; T cell modulator: 250; Myeloid diff: inactive; GFP autofluor: 0

What do the screens show for `O=C(c1ccco1)N1CC2(CC(c3ccc(Cl)cc3)=NO2)CN1Cc1ccc(Br)cc1` (configuration not stated)?
Vif imaging: -5; Myeloid diff 2: inactive; DSG3 Ab inh: 101; Myeloid diff: inactive; GFP autofluor: 0

Results for O=C(O)[C@@H]1Cc2ccccc2N1 ?
Vif imaging: 1; Myeloid diff 2: active; T cell modulator: 328; Myeloid diff: inactive; GFP autofluor: 5.4*

What do the screens show for `COc1cccc(N=CC2=C(O)CC(C)(C)CC2=O)c1`?
Vif imaging: -1; Myeloid diff 2: inactive; DSG3 Ab inh: 105; T cell modulator: 256

Results for O=C(Nc1ccc2oc(Cc3ccc(Cl)cc3)nc2c1)c1cccnc1 ?
Vif imaging: -9; Myeloid diff 2: inactive; DSG3 Ab inh: 101; T cell modulator: 173

What do the screens show for `Cc1ccc2c(c1)-n1c(nc3ccc(C)cc3c1=O)C(Cc1ccc(O)cc1)NC2=O` (configuration not stated)?
T cell modulator: 287

Results for COc1ccc(-c2cc(C(F)(F)F)c3c(N)c(C(=O)NCCSC)sc3n2)cc1 ?
Vif imaging: 5; Myeloid diff 2: inactive; DSG3 Ab inh: 96; T cell modulator: 171

What do the screens show for `O=C(Nc1ccccc1[N+](=O)[O-])c1nc[nH]c1C(=O)NCCO`?
Vif imaging: -11; Myeloid diff 2: active; DSG3 Ab inh: 108; T cell modulator: 299; Myeloid diff: inactive; GFP autofluor: 0

How did O=C(Nc1ccc2c(c1)OCCO2)c1ccc(Br)c(S(=O)(=O)N2CCOCC2)c1 do in these assays?
Vif imaging: 4; Myeloid diff 2: inactive; DSG3 Ab inh: 91

How did CCC(O)(CC)C(=O)N/N=C/c1cc(Br)cc(Br)c1O do in these assays?
Vif imaging: -13; Myeloid diff 2: inactive; DSG3 Ab inh: 109; T cell modulator: 404

What do the screens show for `N#C/C(=N\Nc1ccc(S(=O)(=O)N2CCc3ccccc32)cc1)C(N)=S`?
Vif imaging: -13; Myeloid diff 2: active; DSG3 Ab inh: 103; T cell modulator: 157; Myeloid diff: inactive; GFP autofluor: 0

What do the screens show for `Cc1nc(SC(C)C(=O)NCC2CCCO2)c2cc(-c3ccccc3)sc2n1` (configuration not stated)?
Vif imaging: -24; Myeloid diff 2: active; DSG3 Ab inh: 100; T cell modulator: 434; Myeloid diff: inactive; GFP autofluor: 39*

Results for O=C(NCCCn1ccnc1)NC(C(F)(F)F)C(F)(F)F ?
Vif imaging: 11; Myeloid diff 2: inactive; T cell modulator: 535; Myeloid diff: inactive; GFP autofluor: 0

What do the screens show for `C[C@H](NC(=O)c1ccco1)C(=O)Nc1cc(S(=O)(=O)N2CCCC2)ccc1OCC(F)(F)F`?
Vif imaging: 18; Myeloid diff 2: inactive; T cell modulator: 182

Results for COc1ccccc1CCNC(=O)c1ccoc1C ?
Vif imaging: 0; Myeloid diff 2: active; DSG3 Ab inh: 114; T cell modulator: 277; Myeloid diff: inactive; GFP autofluor: 0

What do the screens show for `O=C1NCCCCC1NS(=O)(=O)c1ccc(F)c(F)c1` (configuration not stated)?
Vif imaging: -1; Myeloid diff 2: inactive; DSG3 Ab inh: 110; T cell modulator: 248

Compound activity: PubChem BioAssay, several laboratories
